{
  "source": "PubChem BioAssay AID588826",
  "about": "(Broad Institute, 2011)",
  "key": {"[1]": {"assay": "cell viability loss, SR-BI-overexpressing CHO line – CellTiter-Glo luminescence, 24 h, dry powder, set 3, cytotoxicity control for SR-BI HDL uptake inhibitor project, dose response (AID 588826)", "details": "ldlA[mSR-BI] CHO cells viability, CellTiter-Glo ATP, 24 h", "procedure,_shortened": "(§1)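 Assay system: ldlA[mSR-BI] cells; Buffer or medium: Ham's F12 growth medium with 10% FCS; Signal: ATP luminescence, CellTiter-Glo; Times: 24 h compound exposure at 37 °C, read 10 min after reagent; Read-out basis: cell viability IC50.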"}, "[2]": {"test_system": "ldlA[mSR-BI] CHO cells viability, CellTiter-Glo ATP, 24 h", "assay": "cell viability loss, SR-BI-overexpressing CHO line – CellTiter-Glo luminescence, 24 h, dry powder, set 3, cytotoxicity control for SR-BI HDL uptake inhibitor project, dose response (AID 588826)", "procedure,_shortened": "as §1"}},
  "note": "pIC50: −log10 of the molar value. Several values for one entry are separate records, joined by “and”; a condition that tells them apart may be missing. Equal entries are not always repeated. Activity calls are given as the source filed them.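 How the source made its calls: active means compounds cutting cell viability whose fitted half-maximal concentration is at most twice the top tested dose; inconclusive means flat loss between 30% and 70%, or poor curve fit; inactive means opposite effect, flat within 30%, or weaker potency.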",
  "data": [
    {"smiles": "C[C@@H]1CN([C@H](C)CO)C(=O)c2cc(NC(=O)Cc3cn(C)c4ccccc34)ccc2O[C@H]1CN(C)S(=O)(=O)c1ccc(Cl)cc1", "values": [
      {"measurement": "activity change, negative = cytotoxicity", "setting": "[1]; at 35 µM (top of the series)", "result": "4.93% (inactive) and -3.5% (inactive) and 6.65% (inactive)"}
    ]},
    {"smiles": "CCC(=O)N1CCc2cc(-c3csc(NC(=O)c4cccc(OC)c4)n3)ccc21", "values": [
      {"measurement": "activity change, negative = cytotoxicity", "setting": "[1]; at 35 µM (top of the series)", "result": "3.32% (inactive)"}
    ]},
    {"smiles": "CCC(=O)N1CCc2cc(-c3csc(NC(=O)c4ccc5c(c4)OCO5)n3)ccc21", "values": [
      {"measurement": "activity change, negative = cytotoxicity", "setting": "[1]; at 35 µM (top of the series)", "result": "1.94% (inactive)"}
    ]},
    {"smiles": "COc1c(NC(=O)C(=O)c2ccc(OCCN3CCOCC3)c3ccccc23)cc(C(C)(C)C)cc1NS(C)(=O)=O", "values": [
      {"measurement": "pIC50", "setting": "[2]", "result": 4.75}
    ]},
    {"smiles": "COc1cc(OC)cc(C(=O)Nc2nc(-c3ccc4c(c3)CCN4C(=O)OC(C)(C)C)cs2)c1", "values": [
      {"measurement": "activity change, negative = cytotoxicity", "setting": "[1]; at 35 µM (top of the series)", "result": "5.45% (inactive)"}
    ]},
    {"smiles": "C[C@@H]1CN([C@H](C)CO)C(=O)c2cc(NC(=O)Cc3cn(C)c4ccccc34)ccc2O[C@H]1CN(C)S(=O)(=O)c1ccc(F)cc1", "values": [
      {"measurement": "activity change, negative = cytotoxicity", "setting": "[1]; at 35 µM (top of the series)", "result": "-4.67% (inactive)"}
    ]},
    {"smiles": "CCC(=O)N1CCc2cc(-c3csc(NC(=O)c4ccc(F)c(OC)c4)n3)ccc21", "values": [
      {"measurement": "activity change, negative = cytotoxicity", "setting": "[1]; at 35 µM (top of the series)", "result": "-12.3% (inactive)"}
    ]},
    {"smiles": "Cc1ccc2oc(-c3cccc(NC(=O)c4cc(-n5cnnc5)ccc4Cl)c3)nc2c1", "values": [
      {"measurement": "pIC50", "setting": "[2]", "result": 4.40}
    ]},
    {"smiles": "CCOc1ccc(NC(=O)CN2CCN(CC(=O)Nc3cc(OC)cc(OC)c3)CC2)cc1", "values": [
      {"measurement": "activity change, negative = cytotoxicity", "setting": "[1]; at 68 µM (top of the series)", "result": "-0.275% (inactive)"}
    ]},
    {"smiles": "COc1ccc(-c2nnn(CC(=O)N(CC3CCCCC3)C(C)C(=O)NC3CCCC3)n2)cc1OC", "note": "(stereo not given)", "values": [
      {"measurement": "activity change, negative = cytotoxicity", "setting": "[1]; at 35 µM (top of the series)", "result": "3.32% (inactive)"}
    ]},
    {"smiles": "CC(C(=O)NC1CCCC1)N(C(=O)Cn1nnc(-c2ccccc2)n1)C1CCCCC1", "note": "(stereo not given)", "values": [
      {"measurement": "activity change, negative = cytotoxicity", "setting": "[1]; at 35 µM (top of the series)", "result": "4.27% (inactive)"}
    ]},
    {"smiles": "CC(C)NC(=O)Nc1cccc2c1O[C@H](CN(C)Cc1ccc(Cl)c(Cl)c1)[C@@H](C)CN([C@@H](C)CO)C2=O", "values": [
      {"measurement": "activity change, negative = cytotoxicity", "setting": "[1]; at 11 µM (top of the series)", "result": "6.58% (inactive)"}
    ]},
    {"smiles": "CCC(=O)N1CCc2cc(-c3csc(NC(=O)c4ccco4)n3)ccc21", "values": [
      {"measurement": "activity change, negative = cytotoxicity", "setting": "[1]; at 35 µM (top of the series)", "result": "-2.4% (inactive)"}
    ]},
    {"smiles": "COc1ccc(-c2nnn(CC(=O)N(C3CCN(C)CC3)C(C)C(=O)NC3CCCC3)n2)cc1OC", "note": "(stereo not given)", "values": [
      {"measurement": "activity change, negative = cytotoxicity", "setting": "[1]; at 35 µM (top of the series)", "result": "9.25% (inactive)"}
    ]},
    {"smiles": "COc1cc(OC)cc(C(=O)Nc2nc(-c3ccc4c(c3)CCN4C(=O)CN(C)C)cs2)c1", "values": [
      {"measurement": "activity change, negative = cytotoxicity", "setting": "[1]; at 35 µM (top of the series)", "result": "-10.2% (inactive)"}
    ]},
    {"smiles": "O=C(CN(C(=O)Cn1nnc(-c2ccc3c(c2)OCO3)n1)C1CCCCC1)NC1CCCC1", "values": [
      {"measurement": "activity change, negative = cytotoxicity", "setting": "[1]; at 35 µM (top of the series)", "result": "-3.34% (inactive)"}
    ]},
    {"smiles": "CCC(=O)N1CCc2cc(-c3csc(NC(=O)c4ccc(Cl)s4)n3)ccc21", "values": [
      {"measurement": "activity change, negative = cytotoxicity", "setting": "[1]; at 35 µM (top of the series)", "result": "-1.8% (inactive)"}
    ]},
    {"smiles": "COc1ccc(-c2nnn(CC(=O)N(C3CCCCC3)C(C(=O)NC3CCCC3)C(C)C)n2)cc1OC", "note": "(stereo not given)", "values": [
      {"measurement": "activity change, negative = cytotoxicity", "setting": "[1]; at 35 µM (top of the series)", "result": "-15.8% (inactive)"}
    ]},
    {"smiles": "CCCCCCC1CCC/C1=N\\NC(N)=S", "note": "(stereo not given)", "values": [
      {"measurement": "pIC50", "setting": "[2]", "result": 5.35}
    ]},
    {"smiles": "COc1ccc(-c2nnn(CC(=O)N(C3CCCC3)C(C)C(=O)NC3CCCC3)n2)cc1OC", "note": "(stereo not given)", "values": [
      {"measurement": "activity change, negative = cytotoxicity", "setting": "[1]; at 35 µM (top of the series)", "result": "-0.791% (inactive)"}
    ]},
    {"smiles": "CCNC(=O)N1CCc2cc(-c3csc(NC(=O)c4cc(OC)cc(OC)c4)n3)ccc21", "values": [
      {"measurement": "activity change, negative = cytotoxicity", "setting": "[1]; at 35 µM (top of the series)", "result": "-8.64% (inactive)"}
    ]},
    {"smiles": "CC(=O)N1CCc2cc(-c3nc(NC(=O)c4cccc(OC(F)(F)F)c4)sc3C)ccc21", "values": [
      {"measurement": "activity change, negative = cytotoxicity", "setting": "[1]; at 35 µM (top of the series)", "result": "1.36% (inactive)"}
    ]},
    {"smiles": "CCOc1ccccc1/C=C/c1onc(C)c1S(=O)(=O)N1CCC(C(=O)NC(C)(C)C)CC1", "values": [
      {"measurement": "pIC50", "setting": "[2]", "result": 4.47}
    ]},
    {"smiles": "CC(C)(Sc1cc(C(C)(C)C)c(O)c(C(C)(C)C)c1)Sc1cc(C(C)(C)C)c(O)c(C(C)(C)C)c1", "values": [
      {"measurement": "activity change, negative = cytotoxicity", "setting": "[1]; at 35 µM (top of the series)", "result": "-1.63% (inactive)"}
    ]},
    {"smiles": "CCOC(=O)N1CCC(NC(=O)c2ccc3c(c2)N(Cc2ccc(F)cc2)CCS3)CC1", "values": [
      {"measurement": "activity change, negative = cytotoxicity", "setting": "[1]; at 35 µM (top of the series)", "result": "-13.6% (inactive)"}
    ]},
    {"smiles": "CC1CCC/C=C/C2CC(O)CC2C(O)/C=C\\C(=O)O1", "note": "(stereo not given)", "values": [
      {"measurement": "activity change, negative = cytotoxicity", "setting": "[1]; at 35 µM (top of the series)", "result": "-9.81% (inactive)"}
    ]},
    {"smiles": "C[C@H](C(=O)NC1CCCC1)N(C(=O)Cn1nnc(-c2ccc3c(c2)OCO3)n1)C1CCCCC1", "values": [
      {"measurement": "activity change, negative = cytotoxicity", "setting": "[1]; at 35 µM (top of the series)", "result": "-10.6% (inactive)"}
    ]},
    {"smiles": "CCC(=O)N1CC(C)(C)c2cc(-c3csc(NC(=O)c4cc(OC)cc(OC)c4)n3)ccc21", "values": [
      {"measurement": "activity change, negative = cytotoxicity", "setting": "[1]; at 35 µM (top of the series)", "result": "-3.5% (inactive)"}
    ]},
    {"smiles": "C[C@H]1CN([C@@H](C)CO)C(=O)c2cccc(NC(=O)Nc3ccccc3)c2O[C@@H]1CN(C)Cc1ccc(Cl)c(Cl)c1", "values": [
      {"measurement": "pIC50", "setting": "[2]", "result": 4.79}
    ]},
    {"smiles": "COCC(=O)N1CCc2cc(-c3csc(NC(=O)c4cc(OC)cc(OC)c4)n3)ccc21", "values": [
      {"measurement": "activity change, negative = cytotoxicity", "setting": "[1]; at 35 µM (top of the series)", "result": "4.05% (inactive)"}
    ]},
    {"smiles": "C[C@@H]1CN([C@@H](C)CO)C(=O)Cc2cc(NC(=O)Nc3ccc(C(F)(F)F)cc3)ccc2O[C@@H]1CN(C)S(=O)(=O)c1ccc(Cl)cc1", "values": [
      {"measurement": "activity change, negative = cytotoxicity", "setting": "[1]; at 30 µM (top of the series)", "result": "-40.4% (inactive)"}
    ]},
    {"smiles": "CCC(=O)N1CCc2cc(-c3csc(NC(=O)c4cccc(C#N)c4)n3)ccc21", "values": [
      {"measurement": "activity change, negative = cytotoxicity", "setting": "[1]; at 35 µM (top of the series)", "result": "-0.356% (inactive)"}
    ]},
    {"smiles": "COc1ccc(-c2nnn(CC(=O)N(C3CCCCC3)C(C)C(=O)NC3CCCC3)n2)cc1OC", "note": "(stereo not given)", "values": [
      {"measurement": "activity change, negative = cytotoxicity", "setting": "[1]; at 35 µM (top of the series)", "result": "37.1% (inactive)"}
    ]},
    {"smiles": "CC(C(=O)NC1CCCC1)N(C(=O)Cn1nnc(-c2ccc(Cl)cc2)n1)C1CCCCC1", "note": "(stereo not given)", "values": [
      {"measurement": "pIC50", "setting": "[2]", "result": 4.28}
    ]},
    {"smiles": "COc1ccc(-c2cc(CC(=O)N(C3CCCCC3)C(C)C(=O)NC3CCCC3)no2)cc1OC", "note": "(stereo not given)", "values": [
      {"measurement": "activity change, negative = cytotoxicity", "setting": "[1]; at 35 µM (top of the series)", "result": "3.77% (inactive)"}
    ]}
  ]
}
